Reference: ChEMBL document CHEMBL1153988 (J Med Chem, 2009)

Experiments:
[1] = tested on: Mus musculus; experiment: Neurotoxicity in ip dosed CF1 albino mouse assessed as minimal motor impairment; format: toxicity, organism-based; conditions: mouse, in vivo
Method in brief: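 Mice: male CF no. 1 albino (18-25 g), ip dosing in 0.5% methylcellulose. Minimal motor impairment was scored, with doses varied to give four points between no impairment and all animals impaired.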

[2] = tested on: Mus musculus; experiment: Anticonvulsant activity in ip dosed CF1 albino mouse assessed as protection against 44 mA-current-induced seizure by 6Hz psychomotor seizure test; format: functional
Method in brief: (§1)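 In the 6 Hz psychomotor seizure test, male CF no. 1 albino mice (18-25 g) received the compound ip in 0.5% methylcellulose. Stimulation was at 32 or 44 mA. Doses were varied to give 3-4 points between 0% and 100% protection, and ED50 with 95% confidence interval came from probit analysis.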

[3] = tested on: Mus musculus; experiment: Anticonvulsant activity in ip dosed CF1 albino mouse assessed as protection against 32 mA current-induced seizure by 6Hz psychomotor seizure test; format: functional; method in brief: as §1
[4] = species: Mus musculus; experiment: Protective index, ratio of TD50 for CF1 albino mouse to ED50 for 32 mA current-induced CF1 albino mouse seizure model; format: functional
Method in brief: (§2)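 Protective index is the mouse TD50 (minimal motor impairment) divided by the 6 Hz test ED50 at 32 or 44 mA. Male CF no. 1 mice were dosed ip in 0.5% methylcellulose, and values came from probit analysis.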

[5] = tested on: Mus musculus; experiment: Neurotoxicity in CF1 albino mouse at 50 mg/kg, ip after 4 hrs; format: toxicity, organism-based; design: dose 50 mg/kg, route intraperitoneal; conditions: in vivo
Method in brief: (§3)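 Male CF no. 1 albino mice (18-25 g) received a single ip dose as a suspension in 0.5% methylcellulose. The read-out was the number of animals showing neurotoxicity (minimal motor impairment) over the number tested.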

[6] = tested on: Mus musculus; experiment: Anticonvulsant activity in CF1 albino mouse assessed as protection against maximal electroshock-induced seizures at 450 mg/kg, ip after 0.5 hrs; format: functional, organism-based; design: dose 450 mg/kg
Method in brief: (§4)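 Adult male CF no. 1 albino mice (18-25 g). Test compound suspended in 0.5% methylcellulose and given intraperitoneally at 0.01 mL/g body weight. Maximal electroshock challenge at the stated time. Read-out is the number of animals protected over the number tested; neurotoxicity is scored in parallel.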

[7] = tested on: Mus musculus; experiment: Neurotoxicity in CF1 albino mouse at 50 mg/kg, ip after 0.5 hrs; format: toxicity, organism-based; design: dose 50 mg/kg, route intraperitoneal; conditions: in vivo; method in brief: as §3
[8] = tested on: Mus musculus; experiment: Neurotoxicity in CF1 albino mouse at 450 mg/kg, ip after 0.5 hrs; format: toxicity, organism-based; design: dose 450 mg/kg, route intraperitoneal; conditions: in vivo; method in brief: as §3
[9] = tested on: Mus musculus; experiment: Anticonvulsant activity in CF1 albino mouse assessed as protection against maximal electroshock-induced seizures at 150 mg/kg, ip after 0.5 hrs; format: functional, organism-based; design: dose 150 mg/kg; method in brief: as §4
[10] = tested on: Mus musculus; experiment: Anticonvulsant activity in CF1 albino mouse assessed as protection against scMet-induced seizures at 50 mg/kg, ip after 4 hrs; format: functional, organism-based; design: dose 50 mg/kg
Method in brief: (§5)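 Adult male CF no. 1 albino mice (18-25 g) dosed intraperitoneally with compound suspended in 0.5% methylcellulose (0.01 mL/g). Convulsant challenge given subcutaneously as a 0.85% pentylenetetrazol solution in 0.9% saline. Read-out is animals protected over animals tested, with neurotoxicity scored in parallel.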

[11] = tested on: Mus musculus; experiment: Anticonvulsant activity in CF1 albino mouse assessed as protection against maximal electroshock-induced seizures at 50 mg/kg, ip after 0.5 hrs; format: functional, organism-based; design: dose 50 mg/kg; method in brief: as §4
[12] = tested on: Mus musculus; experiment: Anticonvulsant activity in CF1 albino mouse assessed as protection against maximal electroshock-induced seizures at 450 mg/kg, ip after 4 hrs; format: functional, organism-based; design: dose 450 mg/kg; method in brief: as §4
[13] = tested on: Mus musculus; experiment: Neurotoxicity in CF1 albino mouse at 150 mg/kg, ip after 4 hrs; format: toxicity, organism-based; design: dose 150 mg/kg, route intraperitoneal; conditions: in vivo; method in brief: as §3
[14] = tested on: Mus musculus; experiment: Anticonvulsant activity in CF1 albino mouse assessed as protection against maximal electroshock-induced seizures at 150 mg/kg, ip after 4 hrs; format: functional, organism-based; design: dose 150 mg/kg; method in brief: as §4
[15] = tested on: Mus musculus; experiment: Anticonvulsant activity in CF1 albino mouse assessed as protection against scMet-induced seizures at 150 mg/kg, ip after 4 hrs; format: functional, organism-based; design: dose 150 mg/kg; method in brief: as §5
[16] = tested on: Mus musculus; experiment: Neurotoxicity in CF1 albino mouse at 450 mg/kg, ip after 4 hrs; format: toxicity, organism-based; design: dose 450 mg/kg, route intraperitoneal; conditions: in vivo; method in brief: as §3
[17] = tested on: Mus musculus; experiment: Anticonvulsant activity in CF1 albino mouse assessed as protection against scMet-induced seizures at 450 mg/kg, ip after 0.5 hrs; format: functional, organism-based; design: dose 450 mg/kg; method in brief: as §5
[18] = tested on: Mus musculus; experiment: Anticonvulsant activity in CF1 albino mouse assessed as protection against maximal electroshock-induced seizures at 50 mg/kg, ip after 4 hrs; format: functional, organism-based; design: dose 50 mg/kg; method in brief: as §4
[19] = tested on: Mus musculus; experiment: Anticonvulsant activity in CF1 albino mouse assessed as protection against scMet-induced seizures at 450 mg/kg, ip after 4 hrs; format: functional, organism-based; design: dose 450 mg/kg; method in brief: as §5
[20] = tested on: Mus musculus; experiment: Anticonvulsant activity in CF1 albino mouse assessed as protection against scMet-induced seizures at 50 mg/kg, ip after 0.5 hrs; format: functional, organism-based; design: dose 50 mg/kg; method in brief: as §5
[21] = tested on: Mus musculus; experiment: Neurotoxicity in CF1 albino mouse at 150 mg/kg, ip after 0.5 hrs; format: toxicity, organism-based; design: dose 150 mg/kg, route intraperitoneal; conditions: in vivo; method in brief: as §3
[22] = tested on: Mus musculus; experiment: Anticonvulsant activity in CF1 albino mouse assessed as protection against scMet-induced seizures at 150 mg/kg, ip after 0.5 hrs; format: functional, organism-based; design: dose 150 mg/kg; method in brief: as §5
[23] = species: Mus musculus; experiment: Protective index, ratio of TD50 for CF1 albino mouse to ED50 for maximal electroshock-induced CF1 albino seizure mouse model; format: functional
Method in brief: (§6)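 Ratio of TD50 to ED50 (MES or scMet) in male CF no. 1 mice (18-25 g) given ip doses in 0.5% methylcellulose. TD50 comes from minimal motor impairment: the dose was varied until four points lay between no impairment and all animals impaired. Both TD50 and ED50 were derived by probit analysis with 95% confidence intervals.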

[24] = tested on: Rattus norvegicus; experiment: Anticonvulsant activity in po dosed albino Sprague-Dawley rat assessed as protection against scMet-induced seizures; format: functional
Method in brief: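 Male Sprague-Dawley albino rats (100-150 g) were dosed orally in 0.5% methylcellulose and tested by MES or by sc pentylenetetrazol (2.82% in 0.9% saline). Doses were varied to give 3-4 points between 0% and 100% protection. ED50 and 95% confidence intervals came from probit analysis.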

[25] = tested on: Rattus norvegicus; experiment: Anticonvulsant activity in po dosed albino Sprague-Dawley rat assessed as protection against maximal electroshock-induced seizures; format: functional
[26] = tested on: Mus musculus; experiment: Anticonvulsant activity in ip dosed CF1 albino mouse assessed as protection against maximal electroshock-induced seizures; format: functional
Method in brief: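 Male CF no. 1 albino mice (18-25 g) were dosed ip in 0.5% methylcellulose and tested by maximal electroshock. Doses were varied to give 3-4 points between 0% and 100% protection. ED50 with 95% confidence interval came from probit analysis.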

[27] = species: Rattus norvegicus; experiment: Protective index, ratio of TD50 for albino Sprague-Dawley rat to ED50 for maximal electroshock-induced albino Sprague-Dawley rat seizure model; format: functional
Method in brief: (§7)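 Protective index is the rat TD50 (minimal motor impairment) divided by the ED50 in the MES or sc pentylenetetrazol test. Male Sprague-Dawley rats were dosed orally in 0.5% methylcellulose, and both values came from probit analysis.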

[28] = species: Mus musculus; experiment: Protective index, ratio of TD50 for CF1 albino mouse to ED50 for 44 mA-current-induced CF1 albino mouse seizure model; format: functional; method in brief: as §2
[29] = Neurotoxicity in po dosed albino Sprague-Dawley rat assessed as minimal motor impairment; format: toxicity, organism-based; conditions: in vivo
Method in brief: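 Rats: male Sprague-Dawley (100-150 g), oral dosing in 0.5% methylcellulose. Doses were varied to give four points between no minimal motor impairment and all animals impaired. TD50 and 95% confidence intervals came from probit analysis.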

[30] = species: Rattus norvegicus; experiment: Protective index, ratio of TD50 for albino Sprague-Dawley rat to ED50 for scMet-induced albino Sprague-Dawley rat seizure model; format: functional; method in brief: as §7
[31] = tested on: Mus musculus; experiment: Anticonvulsant activity in ip dosed CF1 albino mouse assessed as protection against scMet-induced seizures; format: functional
Method in brief: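 Adult male CF no. 1 albino mice (18-25 g) dosed ip with compound suspended in 0.5% methylcellulose (0.01 mL/g body weight). Seizures were induced by subcutaneous pentylenetetrazol, given as a 0.85% solution in 0.9% saline. ED50 was found by varying the dose to give 3-4 points between 0% and 100% protection, then probit analysis with 95% confidence intervals.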

[32] = species: Mus musculus; experiment: Protective index, ratio of TD50 for CF1 albino mouse to ED50 for scMet-induced CF1 albino seizure mouse model; format: functional; method in brief: as §6

For `CC1(C)C(C(N)=O)C1(C)C`, the ED50 [1] was 99 mg/kg, the ED50 [2] was over 200 mg/kg and the ED50 [3] was 72 mg/kg. For the same molecule, the PI [4] was 1.4.
In the case of `CC1(C)C(C)(C)C1(Br)C(=O)O`, the Activity [5] is reported as “Non-toxic”, the Activity [6] is reported as “Non-toxic” and the Activity [7] is reported as “Non-toxic”. The Activity [8] was “Non-toxic”, the Activity [9] was “Non-toxic” and the Activity [10] was “Non-toxic”. For the same molecule, the Activity [11] was “Non-toxic”, the Activity [12] was “Non-toxic” and the Activity [13] was “Non-toxic”. The Activity [14] was “Non-toxic”, the Activity [15] was “Non-toxic” and the Activity [16] was “Non-toxic”. For the same molecule, the Activity [17] was “Non-toxic”, the Activity [18] was “Non-toxic” and the Activity [19] was “Non-toxic”. The Activity [20] was “Non-toxic”, the Activity [21] was “Non-toxic” and the Activity [22] was “Non-toxic”.
For `CCCC(CCC)C(N)=O` [VALPROMIDE], the PI [23] was 1.4, the ED50 [24] was 59 mg/kg and the ED50 [25] was 32 mg/kg. The ED50 [1] was 81 mg/kg, the ED50 [2] was 66 mg/kg and the ED50 [26] was 56 mg/kg. For the same molecule, the PI [27] was 2.7, the PI [28] was 1.2 and the TD50 [29] was 87 mg/kg. It also gave a PI [30] of 1.5, an ED50 [3] of 57 mg/kg and a PI [4] of 1.4. It also gave an ED50 [31] of 55 mg/kg and a PI [32] of 1.5.
